# Measured values as given in ChEMBL document CHEMBL5107978, “Identification of ligand linkage vectors for the development of p300/CBP degraders” (RSC Med Chem, 2022).
# Activity calls are given as the source filed them. The rule behind the calls is not given here.
# Experiments:
# [1] = molecular target: T1, CREB-binding protein/Histone acetyltransferase p300 (Homo sapiens) (UniProt Q09472+Q92793); test: Protac activity at p300/CBP degradation in human MM1.S cells assessed as amount p300 remaining at 10 uM incubated for 24 hrs by pulldown-based Western blot analysis; type: cell-based
# Summary of the method: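 MM1.S cells at 2 × 10^6 cells/well in RPMI 1640, pre-incubated 24 h at 37 °C, 5% CO2, then exposed 24 h at 1, 5 or 10 µM. RIPA lysates run on 3–8% tris-acetate SDS gels and probed for p300 and β-actin. Band intensity expressed relative to the lane's DMSO vehicle and β-actin loading control.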
# MM1.S = test: Antiproliferative activity against human MM1.S cells assessed as reduction in cell proliferation incubated for 72 hrs by MTS assay; type: functional, cell-based
# Summary of the method: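 MM1.S cells seeded at 2 × 10^5 cells/well, exposed 72 h in triplicate across 12.5–500 nM. Proliferation read by MTS dye absorbance. EC50 fitted with an [inhibitor] vs. normalized response model; uncertainty given as standard error.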
# [2] = molecular target: T1, CREB-binding protein/Histone acetyltransferase p300 (Homo sapiens); test: Binding affinity to p300/CBP in human OPM-2 cell lysate assessed as p300 pull down and measured after 12 hrs by pulldown-based Western blot analysis; type: subcellular
# Summary of the method: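 Biotinylated ligands coupled to streptavidin magnetic beads for 3 h at room temperature in 50 mM Tris pH 7.5, 300 mM NaCl, 0.05% NP40. Beads then incubated with OPM2 cell lysate overnight at 4°C, washed in binding buffer, boiled off in SDS loading buffer. Bound p300 detected by SDS-PAGE and anti-p300 immunoblot.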
# T1 sequence (Q09472 whole entry, looked up): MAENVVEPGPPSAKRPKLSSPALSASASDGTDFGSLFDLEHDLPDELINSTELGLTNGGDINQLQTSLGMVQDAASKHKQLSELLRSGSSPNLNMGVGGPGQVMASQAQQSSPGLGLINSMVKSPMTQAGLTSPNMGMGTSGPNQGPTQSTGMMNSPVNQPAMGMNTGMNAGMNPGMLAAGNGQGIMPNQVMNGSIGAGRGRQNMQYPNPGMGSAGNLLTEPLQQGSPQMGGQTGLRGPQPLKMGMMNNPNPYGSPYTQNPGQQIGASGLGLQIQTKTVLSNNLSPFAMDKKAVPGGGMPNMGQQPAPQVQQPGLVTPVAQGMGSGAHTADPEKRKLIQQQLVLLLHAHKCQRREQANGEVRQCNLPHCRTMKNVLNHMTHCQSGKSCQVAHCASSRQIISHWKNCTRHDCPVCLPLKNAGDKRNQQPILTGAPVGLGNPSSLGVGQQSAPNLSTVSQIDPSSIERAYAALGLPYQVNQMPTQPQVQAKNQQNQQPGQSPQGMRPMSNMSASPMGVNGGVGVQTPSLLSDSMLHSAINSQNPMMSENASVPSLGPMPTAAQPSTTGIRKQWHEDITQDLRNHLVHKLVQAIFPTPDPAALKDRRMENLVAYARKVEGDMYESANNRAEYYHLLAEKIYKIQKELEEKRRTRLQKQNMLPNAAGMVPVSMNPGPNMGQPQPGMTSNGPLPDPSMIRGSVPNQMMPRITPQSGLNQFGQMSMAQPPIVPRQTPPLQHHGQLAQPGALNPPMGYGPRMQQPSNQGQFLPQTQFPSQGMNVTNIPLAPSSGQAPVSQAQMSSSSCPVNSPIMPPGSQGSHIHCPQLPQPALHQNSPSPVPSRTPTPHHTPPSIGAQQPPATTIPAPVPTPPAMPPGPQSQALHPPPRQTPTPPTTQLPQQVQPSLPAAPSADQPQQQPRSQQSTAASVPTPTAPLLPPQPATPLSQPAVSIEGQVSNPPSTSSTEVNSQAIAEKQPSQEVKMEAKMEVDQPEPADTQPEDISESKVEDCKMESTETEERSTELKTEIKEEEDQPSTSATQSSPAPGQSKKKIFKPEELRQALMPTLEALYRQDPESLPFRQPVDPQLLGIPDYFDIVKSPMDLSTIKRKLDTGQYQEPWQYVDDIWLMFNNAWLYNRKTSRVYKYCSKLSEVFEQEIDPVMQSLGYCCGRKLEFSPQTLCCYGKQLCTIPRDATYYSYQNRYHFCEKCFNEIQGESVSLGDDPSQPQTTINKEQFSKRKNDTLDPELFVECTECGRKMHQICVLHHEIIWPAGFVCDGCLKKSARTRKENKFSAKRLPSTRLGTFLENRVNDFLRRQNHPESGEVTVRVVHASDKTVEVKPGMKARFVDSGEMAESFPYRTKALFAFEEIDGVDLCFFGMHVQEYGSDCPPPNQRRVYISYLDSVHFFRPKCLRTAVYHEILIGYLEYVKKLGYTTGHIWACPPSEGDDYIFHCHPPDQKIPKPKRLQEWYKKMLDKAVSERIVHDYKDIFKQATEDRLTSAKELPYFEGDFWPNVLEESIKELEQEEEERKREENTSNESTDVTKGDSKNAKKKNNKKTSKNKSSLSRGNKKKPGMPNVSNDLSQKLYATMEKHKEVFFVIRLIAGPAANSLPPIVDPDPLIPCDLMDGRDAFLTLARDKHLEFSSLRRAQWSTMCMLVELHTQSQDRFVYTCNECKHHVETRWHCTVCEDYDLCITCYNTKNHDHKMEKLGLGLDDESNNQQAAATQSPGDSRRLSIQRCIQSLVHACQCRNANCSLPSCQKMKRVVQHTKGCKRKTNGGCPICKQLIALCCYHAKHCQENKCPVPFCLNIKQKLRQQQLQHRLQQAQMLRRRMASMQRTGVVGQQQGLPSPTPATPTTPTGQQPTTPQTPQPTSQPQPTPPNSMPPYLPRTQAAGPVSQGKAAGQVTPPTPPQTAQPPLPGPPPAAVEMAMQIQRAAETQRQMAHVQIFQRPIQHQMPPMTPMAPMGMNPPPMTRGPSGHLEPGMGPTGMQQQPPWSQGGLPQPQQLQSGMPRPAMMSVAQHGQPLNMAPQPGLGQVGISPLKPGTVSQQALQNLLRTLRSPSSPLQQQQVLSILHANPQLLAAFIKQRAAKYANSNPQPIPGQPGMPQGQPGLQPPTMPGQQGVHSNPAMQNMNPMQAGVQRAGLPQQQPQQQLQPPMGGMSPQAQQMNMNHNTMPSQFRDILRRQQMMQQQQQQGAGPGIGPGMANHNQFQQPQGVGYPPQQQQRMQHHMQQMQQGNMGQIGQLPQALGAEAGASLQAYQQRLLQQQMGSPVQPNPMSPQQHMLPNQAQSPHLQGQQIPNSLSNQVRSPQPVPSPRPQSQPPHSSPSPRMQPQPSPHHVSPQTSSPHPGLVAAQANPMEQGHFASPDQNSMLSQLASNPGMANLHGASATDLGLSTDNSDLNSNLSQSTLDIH
# T1 sequence (Q92793 whole entry, looked up): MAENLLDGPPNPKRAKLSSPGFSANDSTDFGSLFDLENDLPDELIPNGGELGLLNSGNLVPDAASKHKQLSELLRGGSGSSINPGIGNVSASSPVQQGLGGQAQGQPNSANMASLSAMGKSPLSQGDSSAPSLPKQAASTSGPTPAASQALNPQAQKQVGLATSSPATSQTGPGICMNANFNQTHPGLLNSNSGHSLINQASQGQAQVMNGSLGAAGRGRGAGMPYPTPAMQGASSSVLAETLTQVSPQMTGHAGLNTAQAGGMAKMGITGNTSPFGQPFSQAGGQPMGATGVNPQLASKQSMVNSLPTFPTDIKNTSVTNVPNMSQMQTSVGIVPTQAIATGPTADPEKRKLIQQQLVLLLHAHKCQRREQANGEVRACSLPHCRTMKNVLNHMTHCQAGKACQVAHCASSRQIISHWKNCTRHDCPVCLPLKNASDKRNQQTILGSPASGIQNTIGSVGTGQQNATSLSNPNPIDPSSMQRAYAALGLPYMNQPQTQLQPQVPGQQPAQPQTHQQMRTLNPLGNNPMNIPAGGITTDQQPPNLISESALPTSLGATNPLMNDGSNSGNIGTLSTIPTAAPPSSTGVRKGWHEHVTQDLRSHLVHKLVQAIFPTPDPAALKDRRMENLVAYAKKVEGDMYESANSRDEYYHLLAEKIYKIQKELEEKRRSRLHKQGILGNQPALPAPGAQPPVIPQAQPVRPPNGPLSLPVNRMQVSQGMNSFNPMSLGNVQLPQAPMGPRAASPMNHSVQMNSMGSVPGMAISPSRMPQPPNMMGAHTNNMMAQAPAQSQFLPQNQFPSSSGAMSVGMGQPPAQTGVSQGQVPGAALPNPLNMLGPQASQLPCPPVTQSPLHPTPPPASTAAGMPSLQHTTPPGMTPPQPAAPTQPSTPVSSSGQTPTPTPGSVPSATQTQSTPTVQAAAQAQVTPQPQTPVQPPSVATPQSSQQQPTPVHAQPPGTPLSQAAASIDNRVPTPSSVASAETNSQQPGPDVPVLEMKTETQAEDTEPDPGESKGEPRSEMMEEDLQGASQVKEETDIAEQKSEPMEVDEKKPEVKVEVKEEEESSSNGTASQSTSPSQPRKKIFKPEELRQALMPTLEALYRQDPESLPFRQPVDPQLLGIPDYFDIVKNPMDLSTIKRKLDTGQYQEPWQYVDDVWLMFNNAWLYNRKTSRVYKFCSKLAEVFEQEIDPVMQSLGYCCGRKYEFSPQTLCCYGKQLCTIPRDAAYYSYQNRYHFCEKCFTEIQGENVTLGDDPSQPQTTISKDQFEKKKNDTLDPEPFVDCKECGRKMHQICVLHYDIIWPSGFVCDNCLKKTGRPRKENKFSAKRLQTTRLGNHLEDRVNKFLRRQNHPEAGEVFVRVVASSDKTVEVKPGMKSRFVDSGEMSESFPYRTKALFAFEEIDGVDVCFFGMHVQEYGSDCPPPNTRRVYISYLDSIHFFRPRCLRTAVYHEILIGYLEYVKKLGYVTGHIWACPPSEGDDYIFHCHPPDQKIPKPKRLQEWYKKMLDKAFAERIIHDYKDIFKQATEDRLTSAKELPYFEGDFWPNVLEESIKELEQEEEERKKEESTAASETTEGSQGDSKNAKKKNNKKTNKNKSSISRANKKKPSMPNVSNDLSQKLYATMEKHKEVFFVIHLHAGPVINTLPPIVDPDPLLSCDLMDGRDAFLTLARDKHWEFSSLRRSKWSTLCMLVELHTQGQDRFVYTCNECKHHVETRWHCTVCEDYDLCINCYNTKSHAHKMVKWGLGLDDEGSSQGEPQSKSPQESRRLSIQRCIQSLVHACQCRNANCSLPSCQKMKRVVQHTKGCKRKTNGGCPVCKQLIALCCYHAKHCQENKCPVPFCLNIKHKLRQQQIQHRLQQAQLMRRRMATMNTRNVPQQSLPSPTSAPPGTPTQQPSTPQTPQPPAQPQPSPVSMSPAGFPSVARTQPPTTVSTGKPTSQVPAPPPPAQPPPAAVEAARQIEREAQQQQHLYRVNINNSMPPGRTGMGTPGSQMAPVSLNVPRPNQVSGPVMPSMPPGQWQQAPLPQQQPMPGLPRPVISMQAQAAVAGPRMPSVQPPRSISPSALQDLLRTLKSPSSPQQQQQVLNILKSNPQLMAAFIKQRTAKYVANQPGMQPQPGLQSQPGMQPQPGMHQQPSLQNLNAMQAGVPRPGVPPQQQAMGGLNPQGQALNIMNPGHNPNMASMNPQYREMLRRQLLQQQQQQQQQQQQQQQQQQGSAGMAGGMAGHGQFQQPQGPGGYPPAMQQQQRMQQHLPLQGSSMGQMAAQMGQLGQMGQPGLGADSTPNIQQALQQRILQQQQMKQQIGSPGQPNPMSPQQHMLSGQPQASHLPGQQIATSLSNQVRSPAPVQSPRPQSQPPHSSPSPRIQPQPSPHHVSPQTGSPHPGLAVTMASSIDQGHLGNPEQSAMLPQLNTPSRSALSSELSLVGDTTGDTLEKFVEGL
SMILES,Activity [1] [%],EC50 (MM1.S) [nM],Activity [2]
C[C@H](N(Cc1ccc(F)cc1)C(=O)CN1C(=O)O[C@@]2(CCc3cc(NC(=O)NCCOCCOCCOCCNc4cccc5c4C(=O)N(C4CCC(=O)NC4=O)C5=O)ccc32)C1=O)C(F)(F)F (stereo partly drawn),18,–,–
CNC(=O)Nc1ccc2c(c1)CC[C@@]21OC(=O)N(CC(=O)N(Cc2ccc(F)cc2)[C@@H](C)C(F)(F)F)C1=O [A-485],–,139,Active

# Further lines, results first:
Activity [1] [%],EC50 (MM1.S) [nM],Activity [2],SMILES
9,422,–,C[C@H](N(Cc1ccc(F)cc1)C(=O)CN1C(=O)O[C@@]2(CCc3cc(NC(=O)NCCOCCOCCOCCOCCNc4cccc5c4C(=O)N(C4CCC(=O)NC4=O)C5=O)ccc32)C1=O)C(F)(F)F (stereo partly drawn)
49,294,–,C[C@H](N(Cc1ccc(F)cc1)C(=O)CN1C(=O)O[C@@]2(CCc3cc(NC(=O)NCCOCCOCCNc4cccc5c4C(=O)N(C4CCC(=O)NC4=O)C5=O)ccc32)C1=O)C(F)(F)F (stereo partly drawn)
42,–,–,C[C@H](N(Cc1ccc(F)cc1)C(=O)CN1C(=O)O[C@@]2(CCc3cc(NC(=O)NCCCCNc4cccc5c4C(=O)N(C4CCC(=O)NC4=O)C5=O)ccc32)C1=O)C(F)(F)F (stereo partly drawn)
